Test results published in ChEMBL document CHEMBL5724801, “EUbOPEN Chemogenomics Library - Multiplex” (2024).
Several values for one entry are separate records, joined by “and”; a condition that tells them apart may be missing. Identical values can stand only once.

Tested on: Fibroblast
Experiment: Multiplex assay against human fibroblast
Type: toxicity, cell-based
In short: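 Compound was added to live cells that had been stained at seeding with Hoechst33342, BioTracker Green Microtubule Cytoskeleton Dye, MitoTracker Red and Annexin V Alexa Fluor 680, and imaging followed on a CQ1 microscope at 37°C and 5% CO2. CellPathfinder machine-learning gating divided cells into Hoechst high-intensity objects or normal cells, normal cells into healthy, pyknosed or fragmented nuclei, and pyknosed cells into mitotic or apoptotic. Tubulin, mitochondrial-mass and membrane-permeability phenotypes are per cents of healthy-nucleus cells.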

[1] = 12 h, 1 µM, compound concentration 1 uM
[2] = 12 h, 10 µM, compound concentration 10 uM
[3] = 24 h, 1 µM, compound concentration 1 uM
[4] = 24 h, 10 µM, compound concentration 10 uM
[5] = 48 h, 1 µM, compound concentration 1 uM
[6] = 48 h, 10 µM, compound concentration 10 uM

O=C(NCCNCC(O)COc1ccc(O)cc1)N1CCOCC1.O=C(NCCNCC(O)COc1ccc(O)cc1)N1CCOCC1.O=C(O)/C=C/C(=O)O (configuration not stated) [XAMOTEROL FUMARATE]
Population Apoptotic (%) [1]: 63% and 43% | Population Fragmented Nuclei (%) [1]: 15% and 23% | Population Healthy Nuclei (%) [1]: 67% and 53% | Population Hoechst High Intensity Objects (%) [1]: 2% and 4% | Population Mitochondria Different-Phenotype (%) [1]: 4% and 7% | Population Mitotic Cells (%) [1]: 36% and 56% | Population Normal (%) [1]: 97% and 95% | Population Pyknosed Nuclei (%) [1]: 17% and 23% | Population Tubulin-Different-Phenotype (%) [1]: 24% and 55% | Total Cell Count [1]: 114 and 167 | Population Apoptotic (%) [2]: 30% and 17% | Population Fragmented Nuclei (%) [2]: 21% and 30% | Population Healthy Nuclei (%) [2]: 64% and 49% | Population Hoechst High Intensity Objects (%) [2]: 4% and 5% | Population Membrane Permeable-Phenotype (%) [2]: 2% and 4% | Population Mitochondria Different-Phenotype (%) [2]: 5% and 11% | Population Mitotic Cells (%) [2]: 70% and 82% | Population Normal (%) [2]: 95% and 94% | Population Pyknosed Nuclei (%) [2]: 14% and 20% | Population Tubulin-Different-Phenotype (%) [2]: 32% and 43% | Total Cell Count [2]: 143 and 154 | Population Apoptotic (%) [3]: 68% and 50% | Population Fragmented Nuclei (%) [3]: 20% and 28% | Population Healthy Nuclei (%) [3]: 63% and 52% | Population Hoechst High Intensity Objects (%) [3]: 1% and 2% | Population Mitochondria Different-Phenotype (%) [3]: 2% and 6% | Population Mitotic Cells (%) [3]: 31% and 50% | Population Normal (%) [3]: 98% and 97% | Population Pyknosed Nuclei (%) [3]: 15% and 19% | Population Tubulin-Different-Phenotype (%) [3]: 25% and 63% | Total Cell Count [3]: 121 and 149 | Population Apoptotic (%) [4]: 62% and 42% | Population Fragmented Nuclei (%) [4]: 20% and 34% | Population Healthy Nuclei (%) [4]: 67% and 54% | Population Hoechst High Intensity Objects (%) [4]: 1% | Population Membrane Permeable-Phenotype (%) [4]: 0% and 5% | Population Mitochondria Different-Phenotype (%) [4]: 0% and 8% | Population Mitotic Cells (%) [4]: 37% and 57% | Population Normal (%) [4]: 98% | Population Pyknosed Nuclei (%) [4]: 12% and 11% | Population Tubulin-Different-Phenotype (%) [4]: 31% and 41% | Total Cell Count [4]: 135 and 172 | Population Apoptotic (%) [5]: 65% and 40% | Population Fragmented Nuclei (%) [5]: 27% and 42% | Population Healthy Nuclei (%) [5]: 57% and 46% | Population Hoechst High Intensity Objects (%) [5]: 1% and 2% | Population Membrane Permeable-Phenotype (%) [5]: 1% and 7% | Population Mitochondria Different-Phenotype (%) [5]: 2% and 4% | Population Mitotic Cells (%) [5]: 35% and 60% | Population Normal (%) [5]: 98% and 97% | Population Pyknosed Nuclei (%) [5]: 15% and 10% | Total Cell Count [5]: 131 and 140 | Population Apoptotic (%) [6]: 56% and 52% | Population Fragmented Nuclei (%) [6]: 25% and 33% | Population Healthy Nuclei (%) [6]: 62% and 54% | Population Hoechst High Intensity Objects (%) [6]: 4% and 3% | Population Membrane Permeable-Phenotype (%) [6]: 1% and 6% | Population Mitochondria Different-Phenotype (%) [6]: 3% and 4% | Population Mitotic Cells (%) [6]: 43% and 47% | Population Normal (%) [6]: 95% and 96% | Population Pyknosed Nuclei (%) [6]: 11% | Population Tubulin-Different-Phenotype (%) [6]: 33% and 48% | Total Cell Count [6]: 144 and 157

N[C@](CC1c2ccccc2Oc2ccccc21)(C(=O)O)[C@H]1C[C@@H]1C(=O)O
Population Apoptotic (%) [1]: 44% and 58% | Population Fragmented Nuclei (%) [1]: 12% and 18% | Population Healthy Nuclei (%) [1]: 73% and 59% | Population Hoechst High Intensity Objects (%) [1]: 4% and 1% | Population Membrane Permeable-Phenotype (%) [1]: 0% and 7% | Population Mitochondria Different-Phenotype (%) [1]: 1% | Population Mitotic Cells (%) [1]: 56% and 41% | Population Normal (%) [1]: 95% and 98% | Population Pyknosed Nuclei (%) [1]: 13% and 21% | Population Tubulin-Different-Phenotype (%) [1]: 27% and 37% | Total Cell Count [1]: 189 and 113 | Population Apoptotic (%) [2]: 50% and 26% | Population Fragmented Nuclei (%) [2]: 13% and 20% | Population Healthy Nuclei (%) [2]: 66% and 59% | Population Hoechst High Intensity Objects (%) [2]: 1% and 7% | Population Membrane Permeable-Phenotype (%) [2]: 2% and 0% | Population Mitochondria Different-Phenotype (%) [2]: 2% and 7% | Population Mitotic Cells (%) [2]: 50% and 73% | Population Normal (%) [2]: 98% and 92% | Population Pyknosed Nuclei (%) [2]: 20% | Population Tubulin-Different-Phenotype (%) [2]: 22% and 33% | Total Cell Count [2]: 203 and 119 | Population Apoptotic (%) [3]: 68% and 33% | Population Fragmented Nuclei (%) [3]: 12% and 27% | Population Healthy Nuclei (%) [3]: 73% and 49% | Population Hoechst High Intensity Objects (%) [3]: 2% and 4% | Population Membrane Permeable-Phenotype (%) [3]: 2% and 6% | Population Mitochondria Different-Phenotype (%) [3]: 2% and 1% | Population Mitotic Cells (%) [3]: 32% and 66% | Population Normal (%) [3]: 97% and 95% | Population Pyknosed Nuclei (%) [3]: 13% and 22% | Population Tubulin-Different-Phenotype (%) [3]: 25% and 44% | Total Cell Count [3]: 183 and 123 | Population Apoptotic (%) [4]: 57% and 35% | Population Fragmented Nuclei (%) [4]: 10% and 18% | Population Healthy Nuclei (%) [4]: 68% and 66% | Population Hoechst High Intensity Objects (%) [4]: 1% and 2% | Population Membrane Permeable-Phenotype (%) [4]: 1% | Population Mitochondria Different-Phenotype (%) [4]: 3% and 4% | Population Mitotic Cells (%) [4]: 42% and 64% | Population Normal (%) [4]: 98% and 97% | Population Pyknosed Nuclei (%) [4]: 20% and 15% | Population Tubulin-Different-Phenotype (%) [4]: 30% and 34% | Total Cell Count [4]: 193 and 113 | Population Apoptotic (%) [5]: 62% and 23% | Population Fragmented Nuclei (%) [5]: 17% and 36% | Population Healthy Nuclei (%) [5]: 68% and 48% | Population Hoechst High Intensity Objects (%) [5]: 2% and 8% | Population Membrane Permeable-Phenotype (%) [5]: 0% and 9% | Population Mitochondria Different-Phenotype (%) [5]: 2% and 5% | Population Mitotic Cells (%) [5]: 37% and 76% | Population Normal (%) [5]: 97% and 91% | Population Pyknosed Nuclei (%) [5]: 14% | Population Tubulin-Different-Phenotype (%) [5]: 26% and 65% | Total Cell Count [5]: 189 and 125 | Population Apoptotic (%) [6]: 45% and 27% | Population Fragmented Nuclei (%) [6]: 14% and 27% | Population Healthy Nuclei (%) [6]: 68% and 63% | Population Hoechst High Intensity Objects (%) [6]: 5% and 3% | Population Membrane Permeable-Phenotype (%) [6]: 1% and 2% | Population Mitochondria Different-Phenotype (%) [6]: 2% | Population Mitotic Cells (%) [6]: 54% and 72% | Population Normal (%) [6]: 94% and 96% | Population Pyknosed Nuclei (%) [6]: 16% and 9% | Population Tubulin-Different-Phenotype (%) [6]: 32% and 28% | Total Cell Count [6]: 198 and 115

CC/C(=C(\c1ccc(O)cc1)c1ccc(OCCN(C)C)cc1)c1ccccc1 [AFIMOXIFENE]
Population Apoptotic (%) [1]: 6.78% and 3.57% | Population Fragmented Nuclei (%) [1]: 14.83% and 6.12% | Population Healthy Nuclei (%) [1]: 56.94% and 79.59% | Population Hoechst High Intensity Objects (%) [1]: 0% | Population Membrane Permeable-Phenotype (%) [1]: 2.52% and 2.56% | Population Mitochondria Different-Phenotype (%) [1]: 7.56% and 8.97% | Population Mitotic Cells (%) [1]: 93.22% and 96.43% | Population Normal (%) [1]: 100% | Population Pyknosed Nuclei (%) [1]: 28.23% and 14.29% | Population Tubulin-Different-Phenotype (%) [1]: 14.29% and 22.44% | Total Cell Count [1]: 209 and 196 | Population Fragmented Nuclei (%) [2]: 14.55% and 7.74% | Population Healthy Nuclei (%) [2]: 54.55% and 72.76% | Population Hoechst High Intensity Objects (%) [2]: 0% | Population Membrane Permeable-Phenotype (%) [2]: 3.33% and 2.55% | Population Mitochondria Different-Phenotype (%) [2]: 25.56% and 23.83% | Population Mitotic Cells (%) [2]: 94.12% and 80.95% | Population Normal (%) [2]: 100% | Population Pyknosed Nuclei (%) [2]: 30.91% and 19.5% | Population Tubulin-Different-Phenotype (%) [2]: 54.44% and 66.38% | Total Cell Count [2]: 165 and 323 | Population Apoptotic (%) [3]: 8.77% and 18.75% | Population Fragmented Nuclei (%) [3]: 10.78% and 8.21% | Population Healthy Nuclei (%) [3]: 64.66% and 83.59% | Population Hoechst High Intensity Objects (%) [3]: 0% | Population Membrane Permeable-Phenotype (%) [3]: 4% and 2.45% | Population Mitochondria Different-Phenotype (%) [3]: 6.67% and 9.82% | Population Mitotic Cells (%) [3]: 91.23% and 81.25% | Population Normal (%) [3]: 100% | Population Pyknosed Nuclei (%) [3]: 24.57% and 8.21% | Population Tubulin-Different-Phenotype (%) [3]: 18% and 23.31% | Total Cell Count [3]: 232 and 195 | Population Apoptotic (%) [4]: 17.65% and 48.31% | Population Fragmented Nuclei (%) [4]: 12.57% | Population Healthy Nuclei (%) [4]: 50.27% and 67.6% | Population Hoechst High Intensity Objects (%) [4]: 0% | Population Membrane Permeable-Phenotype (%) [4]: 3.26% and 2.76% | Population Mitochondria Different-Phenotype (%) [4]: 29.35% and 27.19% | Population Mitotic Cells (%) [4]: 82.35% and 51.69% | Population Normal (%) [4]: 100% | Population Pyknosed Nuclei (%) [4]: 37.16% and 27.73% | Population Tubulin-Different-Phenotype (%) [4]: 70.65% and 79.72% | Total Cell Count [4]: 183 and 321 | Population Fragmented Nuclei (%) [5]: 9.52% and 11.27% | Population Healthy Nuclei (%) [5]: 83.67% and 81.69% | Population Hoechst High Intensity Objects (%) [5]: 0% | Population Membrane Permeable-Phenotype (%) [5]: 1.22% and 2.3% | Population Mitochondria Different-Phenotype (%) [5]: 9.35% and 5.17% | Population Mitotic Cells (%) [5]: 95% and 73.33% | Population Normal (%) [5]: 100% | Population Pyknosed Nuclei (%) [5]: 6.8% and 7.04% | Population Tubulin-Different-Phenotype (%) [5]: 8.94% and 25.86% | Total Cell Count [5]: 294 and 213 | Population Apoptotic (%) [6]: 28.57% and 43.14% | Population Healthy Nuclei (%) [6]: 71.37% and 80.49% | Population Hoechst High Intensity Objects (%) [6]: 0% | Population Membrane Permeable-Phenotype (%) [6]: 4.71% | Population Mitochondria Different-Phenotype (%) [6]: 13.37% and 7.41% | Population Mitotic Cells (%) [6]: 71.43% and 56.86% | Population Normal (%) [6]: 100% | Population Pyknosed Nuclei (%) [6]: 8.71% and 13.82% | Population Tubulin-Different-Phenotype (%) [6]: 49.42% and 76.77% | Total Cell Count [6]: 241 and 369
